Substitutions are numbered along the chain they refer to. Activity calls are given as the source filed them. No cut-off for these calls is given here.
Experiments:
[1] = biological target: T1, Tyrosine-protein phosphatase non-receptor type 11 (Homo sapiens) (UniProt Q06124); experiment: Inhibition of GST-tagged SHP2 at 100 uM
T1 sequence (whole entry): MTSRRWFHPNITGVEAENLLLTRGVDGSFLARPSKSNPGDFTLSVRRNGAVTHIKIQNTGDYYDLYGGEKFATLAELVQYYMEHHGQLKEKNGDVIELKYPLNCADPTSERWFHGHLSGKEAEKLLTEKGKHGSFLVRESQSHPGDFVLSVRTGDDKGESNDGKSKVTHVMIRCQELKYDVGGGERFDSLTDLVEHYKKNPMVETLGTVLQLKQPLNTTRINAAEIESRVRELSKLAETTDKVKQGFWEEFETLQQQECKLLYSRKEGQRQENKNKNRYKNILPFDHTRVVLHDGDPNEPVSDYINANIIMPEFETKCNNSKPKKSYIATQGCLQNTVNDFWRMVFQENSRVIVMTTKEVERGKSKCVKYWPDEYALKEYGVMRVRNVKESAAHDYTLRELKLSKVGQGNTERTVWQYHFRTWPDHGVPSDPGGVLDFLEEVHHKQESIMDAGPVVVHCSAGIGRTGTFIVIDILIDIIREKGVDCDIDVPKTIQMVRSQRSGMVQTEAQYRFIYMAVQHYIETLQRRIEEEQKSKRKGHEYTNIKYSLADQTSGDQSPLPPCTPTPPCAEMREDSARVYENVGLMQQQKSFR
Summary of the method: (§1)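 GST-SHP-2 PTP domain (0.5 μg) preincubated 30 min at room temperature with compound or DMSO in 25 mM Tris-HCl pH 7.4, 50 mM NaCl, 5 mM DTT, 2.5 mM EDTA. Orthovanadate (100 μM) served as positive control.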

[2] = biological target: T1, Tyrosine-protein phosphatase non-receptor type 11 (Homo sapiens); experiment: Inhibition of GST-tagged SHP2; summary of the method: as §1
[3] = biological target: T2, Tyrosine-protein phosphatase non-receptor type 11 (Mus musculus) (UniProt P35235); experiment: Inhibition of EGF-induced SHP2 activation in mouse embryonic fibroblasts by immunocomplex phosphatase assay
T2 sequence (whole entry): T1 sequence (whole entry) with M450V, A550V, K590R
Summary of the method: (§2)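 WT or SHP-2 D61G/D61G knock-in MEFs starved overnight in serum-free medium, compound (100 μM) for the last 1 h, then EGF 10 min (50 ng/mL in methods, 20 ng/mL in legend). RIPA lysates (500 μg) immunoprecipitated with anti-SHP-2, washed in HNTG, then assayed by malachite green phosphatase assay.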

[4] = test system: T3, Tyrosine-protein phosphatase non-receptor type 11 (Mus musculus), P35235 [D61G]; experiment: Inhibition of EGF-induced SHP2 D61G mutant activation in mouse embryonic fibroblasts by immunocomplex phosphatase assay; summary of the method: as §2
T3 sequence (whole entry): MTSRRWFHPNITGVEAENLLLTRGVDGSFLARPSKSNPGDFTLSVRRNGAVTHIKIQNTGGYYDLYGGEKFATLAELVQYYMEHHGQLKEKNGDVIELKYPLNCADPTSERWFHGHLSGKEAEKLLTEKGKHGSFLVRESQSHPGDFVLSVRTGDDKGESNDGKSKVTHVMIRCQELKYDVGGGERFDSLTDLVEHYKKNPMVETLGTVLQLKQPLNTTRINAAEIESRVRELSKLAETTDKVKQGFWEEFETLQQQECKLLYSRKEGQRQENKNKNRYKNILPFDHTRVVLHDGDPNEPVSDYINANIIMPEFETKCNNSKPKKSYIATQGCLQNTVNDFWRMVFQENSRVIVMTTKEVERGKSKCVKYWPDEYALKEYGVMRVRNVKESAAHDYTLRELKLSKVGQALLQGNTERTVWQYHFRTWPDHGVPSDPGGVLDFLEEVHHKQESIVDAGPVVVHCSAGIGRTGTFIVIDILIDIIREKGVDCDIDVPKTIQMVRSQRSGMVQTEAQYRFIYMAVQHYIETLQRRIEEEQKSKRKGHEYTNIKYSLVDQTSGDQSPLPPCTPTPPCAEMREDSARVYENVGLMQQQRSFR

[5] = biological target: T2, Tyrosine-protein phosphatase non-receptor type 11 (Mus musculus); experiment: Inhibition of SHP2 assessed as blockade of IL3-induced ERK1/ERK2 activation in mouse Ba/F3 cells by immunoblotting; format: cell-based; details: BaF3
Summary of the method: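 Ba/F3 cells deprived of IL-3 for 8 h, treated with compound 1 h before stimulation with IL-3 (2 ng/mL), and harvested at several times. Lysates immunoblotted for phospho-Erk, then stripped and reprobed for pan-Erk as loading control.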

[6] = biological target: T1, Tyrosine-protein phosphatase non-receptor type 11 (Homo sapiens); experiment: Binding affinity to SHP2 PTP domain assessed as quenching of enzyme fluorescence by fluorescence titration assay
Summary of the method: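 Tryptophan fluorescence quenching of GST-SHP-2 PTP domain held at 3 μM in 20 mM Tris-HCl pH 7.5, titrated with increasing compound. Excitation 295 nm, emission 360–500 nm. Compound-alone fluorescence subtracted. Intensities are relative, not corrected for detector response.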

[7] = biological target: T1, Tyrosine-protein phosphatase non-receptor type 11 (Homo sapiens); experiment: Inhibition of GST-tagged SHP2 at 200 uM; summary of the method: as §1
[8] = biological target: Tyrosine-protein phosphatase non-receptor type 6 (Homo sapiens) (UniProt P29350); experiment: Inhibition of GST-tagged SHP1
Tyrosine-protein phosphatase non-receptor type 6 (Homo sapiens), sequence (P29350 whole entry): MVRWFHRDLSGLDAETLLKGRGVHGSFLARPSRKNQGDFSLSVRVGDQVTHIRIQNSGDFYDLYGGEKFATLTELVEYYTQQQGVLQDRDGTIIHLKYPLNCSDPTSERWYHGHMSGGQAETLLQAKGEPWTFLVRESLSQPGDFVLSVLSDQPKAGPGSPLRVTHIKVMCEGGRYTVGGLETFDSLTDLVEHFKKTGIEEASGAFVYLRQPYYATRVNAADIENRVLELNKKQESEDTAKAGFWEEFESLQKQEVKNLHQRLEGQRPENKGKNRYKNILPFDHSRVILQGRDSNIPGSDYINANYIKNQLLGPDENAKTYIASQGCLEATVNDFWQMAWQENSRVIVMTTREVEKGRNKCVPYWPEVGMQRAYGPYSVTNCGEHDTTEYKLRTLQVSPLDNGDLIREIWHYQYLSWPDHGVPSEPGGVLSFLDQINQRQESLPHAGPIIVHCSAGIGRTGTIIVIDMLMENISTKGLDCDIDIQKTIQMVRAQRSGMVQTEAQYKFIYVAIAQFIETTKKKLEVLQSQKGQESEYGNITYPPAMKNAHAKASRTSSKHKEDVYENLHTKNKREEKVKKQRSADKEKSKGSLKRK

[9] = biological target: T4, Tyrosine-protein phosphatase non-receptor type 2 (Homo sapiens) (UniProt P17706); experiment: Inhibition of GST-tagged TC-PTP
T4 sequence (whole entry): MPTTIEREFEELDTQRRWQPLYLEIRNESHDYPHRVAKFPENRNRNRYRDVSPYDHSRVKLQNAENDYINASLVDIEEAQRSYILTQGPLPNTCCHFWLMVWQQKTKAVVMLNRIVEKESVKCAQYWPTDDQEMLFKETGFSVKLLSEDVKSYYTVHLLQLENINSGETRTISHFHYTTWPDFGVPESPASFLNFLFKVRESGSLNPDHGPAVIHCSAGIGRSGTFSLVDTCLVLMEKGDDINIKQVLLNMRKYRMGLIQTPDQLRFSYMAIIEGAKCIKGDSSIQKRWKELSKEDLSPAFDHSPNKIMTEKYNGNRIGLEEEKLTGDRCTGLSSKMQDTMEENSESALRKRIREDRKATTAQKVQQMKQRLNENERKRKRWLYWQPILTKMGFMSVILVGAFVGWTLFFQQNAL

[10] = biological target: T5, Receptor-type tyrosine-protein phosphatase C (Homo sapiens) (UniProt P08575); experiment: Inhibition of GST-tagged CD45
T5 sequence (whole entry): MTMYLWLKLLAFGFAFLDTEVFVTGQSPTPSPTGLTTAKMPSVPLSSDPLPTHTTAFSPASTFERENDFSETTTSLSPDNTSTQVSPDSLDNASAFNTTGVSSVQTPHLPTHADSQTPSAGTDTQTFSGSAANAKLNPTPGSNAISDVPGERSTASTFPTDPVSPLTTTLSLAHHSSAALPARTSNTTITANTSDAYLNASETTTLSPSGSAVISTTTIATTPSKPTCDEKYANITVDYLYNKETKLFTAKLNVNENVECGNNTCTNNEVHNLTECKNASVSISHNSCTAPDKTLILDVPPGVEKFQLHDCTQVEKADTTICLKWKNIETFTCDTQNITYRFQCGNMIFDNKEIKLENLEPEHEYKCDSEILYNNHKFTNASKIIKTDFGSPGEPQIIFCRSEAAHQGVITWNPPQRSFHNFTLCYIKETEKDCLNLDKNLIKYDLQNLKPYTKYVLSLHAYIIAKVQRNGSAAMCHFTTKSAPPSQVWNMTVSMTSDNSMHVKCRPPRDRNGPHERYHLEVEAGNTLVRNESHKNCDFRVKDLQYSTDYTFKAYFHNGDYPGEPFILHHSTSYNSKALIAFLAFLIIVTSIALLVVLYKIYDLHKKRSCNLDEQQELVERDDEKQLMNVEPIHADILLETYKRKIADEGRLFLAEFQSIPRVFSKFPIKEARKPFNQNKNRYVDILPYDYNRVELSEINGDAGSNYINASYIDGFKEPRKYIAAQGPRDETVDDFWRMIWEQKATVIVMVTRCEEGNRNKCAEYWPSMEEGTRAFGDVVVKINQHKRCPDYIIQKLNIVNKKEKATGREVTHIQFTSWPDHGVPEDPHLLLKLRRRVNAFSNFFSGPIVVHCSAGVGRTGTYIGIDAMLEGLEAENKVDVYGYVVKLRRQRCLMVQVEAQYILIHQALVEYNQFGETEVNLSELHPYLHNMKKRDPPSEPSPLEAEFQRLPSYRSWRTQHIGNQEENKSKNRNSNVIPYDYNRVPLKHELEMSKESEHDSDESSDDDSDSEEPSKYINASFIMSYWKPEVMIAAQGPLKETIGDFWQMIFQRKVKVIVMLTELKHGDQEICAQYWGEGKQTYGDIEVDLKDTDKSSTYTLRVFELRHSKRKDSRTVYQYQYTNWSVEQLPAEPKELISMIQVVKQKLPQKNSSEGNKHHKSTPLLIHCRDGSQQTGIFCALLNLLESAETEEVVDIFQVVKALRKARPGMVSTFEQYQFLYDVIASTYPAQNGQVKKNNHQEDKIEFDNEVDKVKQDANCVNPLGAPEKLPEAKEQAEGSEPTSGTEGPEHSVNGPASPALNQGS

BaF3 = experiment: Antiproliferative activity against IL3-stimulated mouse BA/F3 cells assessed as decrease in cell growth after 72 hrs by MTS assay; format: functional, cell-based
Summary of the method: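 Ba/F3 (IL-3-dependent murine pro-B line) seeded at 2×10⁴ cells/well in RPMI-1640 with 10% FBS and mouse IL-3 (1 ng/mL), plus compound at 100 or 200 μM or DMSO. Cell number read by MTS after 72 h.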

Structure (SMILES) | inhibition [1] [%] | Activity [2] | Activity [6] | also measured
Cc1cc(C)c2c(c1)[nH]c1nnc(SCC(=O)NCc3cccs3)nc12 | 50 | Dose-dependent effect | Active | Activity [3]: Active; Activity [4]: Active; Activity [5]: Active
CCc1ccc(OCC(=O)Nc2ccc(S(N)(=O)=O)cc2)cc1 | – | Dose-dependent effect | inactive | –
CNC(=S)NNC(=O)CSCCS(=O)(=O)c1ccccc1 | – | Dose-dependent effect | inactive | –
CSc1ccc(C2C(C#N)=C(N)Oc3[nH]nc(-c4ccccc4Cl)c32)cc1 (stereo unspecified) | – | Dose-dependent effect | Active | –
NNc1ccc(S(=O)(=O)O)cc1 | 70 | Dose-dependent effect | – | Activity [7]: Active; Activity [8]: Active; Activity [9]: inactive; Activity [10]: inactive
O=C(CCCn1c(=O)c2cccn2c2cccnc21)NCc1ccccc1F | 45 | Dose-dependent effect | – | –
NS(=O)(=O)c1ccc(CCNC(=O)c2ccc(Cn3c(=S)[nH]c4ccc(Br)cc4c3=O)cc2)cc1 | 55 | Dose-dependent effect | Active | Activity [3]: Active; Activity [4]: Active; Activity [5]: Active; Activity (BaF3): Active
CNC(=S)NNC(=O)c1csc(-c2cccs2)n1 | 40 | Dose-dependent effect | – | –
NC(N)=NN[C@@H]1O[C@H](CO)[C@@H](O)[C@H](O)[C@H]1O | – | Dose-dependent effect | inactive | –
